According to ChEMBL document CHEMBL1177643, “Synthesis, DNA-binding ability and anticancer activity of benzothiazole/benzoxazole-pyrrolo[2,1-c][1,4]benzodiazepine conjugates” (Bioorg Med Chem, 2010):
Values joined by “and” are separate entries in the source; they are usually repeats but may differ in a detail not shown here. Equal entries are not always repeated.

What was measured:
[1] = tested on: A-375; assay: Induction of apoptosis in human A375 cells at 2 uM; assay type: functional, cell-based
Outline: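 A375 melanoma cells (5 × 10⁵ per 60 mm dish) grown 24 h, then exposed to 2 μM compound (final) for 24 h; DMSO-treated cells as control. Cells harvested with trypsin–EDTA, fixed in ice-cold 70% ethanol, treated with RNase A, and stained with propidium iodide. DNA content of 20,000 events read by flow cytometry; sub-G1 (G0) area taken as apoptotic.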

[2] = tested on: A-375; assay: Cell cycle arrest in human A375 cells assessed as accumulation at G1 phase at 0.5 uM after 24 hrs using propidium iodide staining by flow cytometry; assay type: functional
Outline: (§1)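 A375 cells (5×10^5) grown 24 h, then exposed to compound 24 h (DMSO control). Trypsin–EDTA harvest, fixed in ice-cold 70% ethanol at 4 °C 30 min, RNase A 37 °C 30 min, propidium iodide staining. DNA content measured by flow cytometry on 20,000 events, gated as sub-G1/G0, G1, S and G2/M.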

[3] = tested on: A-375; assay: Cell cycle arrest in human A375 cells assessed as accumulation at S phase at 0.5 uM after 24 hrs using propidium iodide staining by flow cytometry; assay type: functional; outline: as §1
[4] = tested on: A-375; assay: Cell cycle arrest in human A375 cells assessed as accumulation at G2/M phase at 0.5 uM after 24 hrs using propidium iodide staining by flow cytometry; assay type: functional; outline: as §1
[5] = tested on: A-375; assay: Cell cycle arrest in human A375 cells assessed as accumulation at G0/G1 phase at 0.5 uM after 24 hrs using propidium iodide staining by flow cytometry; assay type: functional; outline: as §1
[6] = tested on: A-375; assay: Cell cycle arrest in human A375 cells assessed as accumulation at G0 phase at 1 uM after 24 hrs using propidium iodide staining by flow cytometry; assay type: functional; outline: as §1
[7] = tested on: A-375; assay: Cell cycle arrest in human A375 cells assessed as accumulation at S phase at 1 uM after 24 hrs using propidium iodide staining by flow cytometry; assay type: functional; outline: as §1
[8] = tested on: A-375; assay: Cell cycle arrest in human A375 cells assessed as accumulation at G2/M phase at 1 uM after 24 hrs using propidium iodide staining by flow cytometry; assay type: functional; outline: as §1
[9] = tested on: A-375; assay: Cell cycle arrest in human A375 cells assessed as accumulation at G0/G1 phase at 1 uM after 24 hrs using propidium iodide staining by flow cytometry; assay type: functional; outline: as §1
[10] = tested on: A-375; assay: Cell cycle arrest in human A375 cells assessed as accumulation at sub-G0 phase at 0.5 uM after 24 hrs using propidium iodide staining by flow cytometry; assay type: functional; outline: as §1
[11] = tested on: HT-29; assay: Antitumor activity against human HT-29 cells xenografted in SCID mouse assessed as reduction tumor volume at 15 mg/kg, ip measured on day 1; assay type: functional; conditions: route intraperitoneal
Outline: (§2)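 HT29 xenografts in scid mice; dosing ip on days 1, 5 and 9 (q4d), 5 or 10 mg/kg per dose (total 15 or 30 mg/kg); vehicle control group. Tumour volume, body weight and toxicity followed for 35 days. Relative tumour volume = volume on given day / volume on day 1; T/C = mean RTV treated / mean RTV control.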

[12] = tested on: HT-29; assay: Antitumor activity against human HT-29 cells xenografted in SCID mouse assessed as reduction tumor volume at 15 mg/kg, ip measured on day 5; assay type: functional; conditions: route intraperitoneal; outline: as §2
[13] = tested on: HT-29; assay: Antitumor activity against human HT-29 cells xenografted in SCID mouse assessed as reduction tumor volume at 15 mg/kg, ip measured on day 9; assay type: functional; conditions: route intraperitoneal; outline: as §2
[14] = tested on: HT-29; assay: Antitumor activity against human HT-29 cells xenografted in SCID mouse assessed as reduction tumor volume at 30 mg/kg, ip measured on day 9; assay type: functional; conditions: route intraperitoneal; outline: as §2
[15] = tested on: HT-29; assay: Antitumor activity against human HT-29 cells xenografted in SCID mouse assessed as reduction tumor volume at 30 mg/kg, ip measured on day 17; assay type: functional; conditions: route intraperitoneal; outline: as §2
[16] = tested on: HT-29; assay: Antitumor activity against human HT-29 cells xenografted in SCID mouse assessed as reduction tumor volume at 15 mg/kg, ip measured on day 21; assay type: functional; conditions: route intraperitoneal; outline: as §2
[17] = tested on: HT-29; assay: Antitumor activity against human HT-29 cells xenografted in SCID mouse assessed as reduction tumor volume at 30 mg/kg, ip measured on day 21; assay type: functional; conditions: route intraperitoneal; outline: as §2
[18] = tested on: HT-29; assay: Antitumor activity against human HT-29 cells xenografted in SCID mouse assessed as reduction tumor volume at 15 mg/kg, ip measured on day 25; assay type: functional; conditions: route intraperitoneal; outline: as §2
[19] = tested on: HT-29; assay: Antitumor activity against human HT-29 cells xenografted in SCID mouse assessed as reduction tumor volume at 15 mg/kg, ip measured on day 28; assay type: functional; conditions: route intraperitoneal; outline: as §2
[20] = tested on: HT-29; assay: Antitumor activity against human HT-29 cells xenografted in SCID mouse assessed as reduction tumor volume at 15 mg/kg, ip measured on day 32; assay type: functional; conditions: route intraperitoneal; outline: as §2
[21] = tested on: HT-29; assay: Antitumor activity against human HT-29 cells xenografted in SCID mouse assessed as reduction tumor volume at 30 mg/kg, ip measured on day 35; assay type: functional; conditions: route intraperitoneal; outline: as §2
[22] = tested on: Mus musculus; assay: Toxicity in SCID mouse assessed as weight loss at 30 mg/kg, ip; assay type: organism-based; design: dose 30 mg/kg, route intraperitoneal; conditions: in vivo
Outline: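 HT29 xenograft-bearing scid mice dosed ip at 5 or 10 mg/kg on days 1, 5 and 9 (q4d), totalling 15 or 30 mg/kg. Vehicle-treated control group. Body weight, survival and signs of overt toxicity were recorded over the 35-day study.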

**Q.** What does the source list for `COc1cc(-c2nc3ccccc3s2)ccc1OCCCCCOc1cc2c(cc1OC)C(=O)N1CCC[C@H]1C=N2`?
**A.** Activity [1]: Dose-dependent effect; Activity [2]: 64.95%; Activity [3]: 64.95%; Activity [4]: 15.96%; Activity [5]: 67.08%; Activity [6]: 2.7%; Activity [7]: 15.42%; Activity [8]: 20.32%; Activity [9]: 64.26%; Activity [10]: 2.13%; T/C [11]: 1%; T/C [12]: 0.65% and 0.62%; T/C [13]: 0.49%; T/C [14]: 0.78%; T/C [15]: 0.81%; T/C [16]: 0.65% and 0.2%; T/C [17]: 0.58%; T/C [18]: 0.72% and 0.2%; T/C [19]: 0.73% and 0.18%; T/C [20]: 0.76% and 0.16%; T/C [21]: 0.68%; Activity [22]: Non-toxic
